Data from ChEMBL document CHEMBL2021927, “Synthesis and evaluation of the cytotoxicities of tetraindoles: observation that the 5-hydroxy tetraindole (SK228) induces G₂ arrest and apoptosis in human breast cancer cells” (J Med Chem, 2012).

What was measured:
MDA-MB-231 [1] = assay: Increase in cdc2 phosphorylation at Tyr15 expression in human MDA-MB-231 cells after 48 hrs by Western blot analysis; type: functional, cell-based
Method in brief: (§1)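 MDA-MB-231 cells treated with 0.2, 0.4 or 0.8 μM for 24 and 48 h. Attached and floating cells were lysed in RIPA-type buffer with protease inhibitors, and protein was quantified by BCA. Equal protein was run on 10%/15% SDS-PAGE and transferred to nitrocellulose. Blots were probed 1 h at room temperature for phospho-cdc2, cyclin B1, caspase-3, bak/bcl-2 or actin loading control, with HRP secondary and ECL detection.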

MDA-MB-231 [2] = assay: Growth inhibition of human MDA-MB-231 cells after 48 hrs by MTT assay; type: functional, cell-based
MDA-MB-231 [3] = assay: Increase in cyclin B1 expression in human MDA-MB-231 cells after 24 hrs by Western blot analysis; type: functional, cell-based; method in brief: as §1
Detroit 551 [4] = assay: Selectivity ratio of IC50 for human Detroit 551 cells to IC50 for human SW620 cells
MCF7 [5] = assay: Growth inhibition of human MCF7 cells after 48 hrs by MTT assay; type: functional, cell-based; conditions: MCF7, 48 h
SW48 = assay: Selectivity ratio of IC50 for human Detroit 551 cells to IC50 for human SW48 cells
[6] = Selectivity ratio of IC50 for human MT10 cells to IC50 for human U87MG cells; type: ADME, cell-based, U-87MG ATCC; conditions: MT10 cells and U87MG cells, read-out: Ratio IC50
Method in brief: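 Ratio of the IC50 in normal M10 cells to the IC50 in each cancer line. […] The paper reports the fold difference as the normal-cell to tumour-cell IC50 ratio.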

MDA-MB-231 [7] = assay: Induction of apoptosis in human MDA-MB-231 cells assessed as bcl-2 protein level after 24 to 48 hrs by Western blot analysis; type: functional, cell-based; method in brief: as §1
MDA-MB-231 [8] = assay: Cell cycle arrest in human MDA-MB-231 cells at accumulation at S phase at 0.8 uM after 48 hrs by propidium iodide staining-based flow cytometric analysis (reference value: 20%); type: functional
MCF7 [9] = assay: Ratio of IC50 for cyclic tetramer to compound for human MCF7 cells after 48 hrs by MTT assay; type: functional
[10] = Growth inhibition of human M10 cells after 48 hrs by MTT assay; type: cell-based; conditions: M10, 48 h
MDA-MB-231 [11] = assay: Ratio of IC50 for cyclic tetramer to compound for human MDA-MB-231 cells after 48 hrs by MTT assay; type: functional
MDA-MB-361 = assay: Growth inhibition of human MDA-MB-361 cells after 48 hrs by MTT assay; type: functional, cell-based; conditions: MDA-MB-361, 48 h
Detroit 551 [12] = assay: Selectivity ratio of IC50 for human Detroit 551 cells to IC50 for human A549 cells
MDA-MB-231 [13] = assay: Cell cycle arrest in human MDA-MB-231 cells at accumulation at G2/M phase at 0.8 uM after 24 hrs by propidium iodide staining-based flow cytometric analysis (reference value: 30%); type: functional
MDA-MB-231 [14] = assay: Induction of apoptosis in human MDA-MB-231 cells assessed as caspase 3 cleavage after 24 to 48 hrs by Western blot analysis; type: functional, cell-based; method in brief: as §1
Detroit 551 [15] = assay: Selectivity ratio of IC50 for human Detroit 551 cells to IC50 for human U87MG cells
MDA-MB-468 = assay: Growth inhibition of human MDA-MB-468 cells after 48 hrs by MTT assay; type: functional, cell-based; conditions: MDA-MB-468, 48 h
SW480 = assay: Selectivity ratio of IC50 for human Detroit 551 cells to IC50 for human SW480 cells
MDA-MB-231 [16] = assay: Induction of apoptosis in human MDA-MB-231 cells assessed as increase in late apoptotic cells at 0.4 uM by annexinV propidium iodide staining-based flow cytometric analysis; type: functional, cell-based; conditions: TDE = time-dependent effect
Method in brief: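 MDA-MB-231 cells treated with 0.4 μM, washed twice in PBS and stained with annexin V-FITC/propidium iodide. Populations scored as viable (both negative), early apoptotic (annexin V positive, PI negative) or late apoptotic/dead (both positive).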

For `Oc1ccc2[nH]cc(C(c3ccc(C(c4c[nH]c5ccc(O)cc45)c4c[nH]c5ccc(O)cc45)cc3)c3c[nH]c4ccc(O)cc34)c2c1`, the Activity (MDA-MB-231 [1]) was “Dose-dependent effect”, the inhibition (MDA-MB-231 [2]) was “Dose-dependent effect” and the IC50 (MDA-MB-231 [2]; MDA-MB-231, 48 h) was 450 nM. For the same compound, the Activity (MDA-MB-231 [3]) was “Dose-dependent effect”, the Ratio IC50 (Detroit 551 [4]) was greater than 20 and the IC50 (MCF7 [5]) was 880 nM. The Ratio IC50 (SW48) was greater than 22.7, the selectivity ratio [6] was 2 and the Activity (MDA-MB-231 [7]) was “Dose-dependent effect”. The Activity (MDA-MB-231 [8]) was 20%, the “Ratio IC50” value (MCF7 [9]) was 2 and the IC50 [10] was 5810 nM. The “Ratio IC50” value (MDA-MB-231 [11]) was 2, the IC50 (MDA-MB-361) was 2070 nM and the Ratio IC50 (Detroit 551 [12]) was greater than 6.9. The Activity (MDA-MB-231 [13]) was 40%, the Activity (MDA-MB-231 [14]) was “Dose-dependent effect” and the Ratio IC50 (Detroit 551 [15]) was greater than 7.3. The IC50 (MDA-MB-468) was 830 nM, the Ratio IC50 (SW480) was greater than 54 and the Activity (MDA-MB-231 [16]) was “tde”.
